# Source: PMC5811788 (Journal of Clinical Pharmacology, 2017)
# Several values for one entry are separate records, joined by “and”; a condition that tells them apart may be missing. Identical values can stand only once. Like-named read-outs stand apart in the source and are kept apart here. Marks after values point to notes of the source that are not given here.
# Tests used:
# [1] = format: in vivo, healthy subjects (human); conditions: for AUC(0-t): AUClast; for Geometric Mean Ratio (90%CI) of AUCinf / Geometric Mean Ratio (90%CI) of AUClast / Geometric Mean Ratio (90%CI) of Cmax: istradefylline + rifampin vs istradefylline alone
# Method in brief: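 Crossover in 20 healthy humans. Single oral 40 mg tablet of the test compound given after ≥8 h fast, alone (period 1) or on day 8 of rifampin 600 mg once daily (days 1–20, dosed 2 h after test compound). Venous plasma sampled predose to 312 h. Noncompartmental AUClast and AUCinf, reported as geometric means and geometric mean ratios with 90% CI.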
# Safety and tolerability = format: in vivo, healthy subjects (human); conditions: for Subjects who experienced AEs: 20 subjects
# [2] = ref data on file; Kyowa Kirin Pharmaceutical Development, Inc.; cited from earlier work
# [3] = ref data on file; Kyowa Kirin Pharmaceutical Development, Inc.; cited from earlier work; remark: listed apart in the source
# [4] = cited from earlier work
# [5] = test system: cytochrome P450 (CYP) isoenzymes; conditions: ref data on file; Kyowa Kirin Pharmaceutical Development, Inc.; cited from earlier work
# [6] = in those who received various CYP3A4 inhibitors; 1449 healthy subjects and PD patients; cited from earlier work
# [7] = coadministration of ketoconazole, healthy subjects; cited from earlier work
# P‐glycoprotein (P‐gp) = conditions: ref data on file; Kyowa Kirin Pharmaceutical Development, Inc.; cited from earlier work
# [8] = doses of 20 and 40 mg/day; cited from earlier work
# A2A receptor = conditions: A2A vs A1, A2B, A3; cited from earlier work
# [9] = istradefylline 40 mg + steady-state rifampin 600 mg/day, arithmetic mean (SD)
# [10] = istradefylline 40 mg alone, arithmetic mean (SD)
# [11] = during administration of the substance alone
# [12] = healthy subjects, independent of dose
# [13] = ln-transformed, istradefylline 40 mg + rifampin 600 mg/day, geometric mean (CV%)
# [14] = ln-transformed, istradefylline 40 mg alone, geometric mean (CV%)
# [15] = metabolite-to-parent ratio, istradefylline 40 mg alone, arithmetic mean (SD)
structure (smiles),measurement,setting,value
CCn1c(=O)c2c(nc(/C=C/c3ccc(OC)c(OC)c3)n2C)n(CC)c1=O [Istradefylline],Decrease in istradefylline exposure based on AUC values,[1]; during coadministration of steady-state oral rifampin 600 mg/day,~80%
same,Cmax,"[1]; human, plasma, oral, 40 mg",171 ng/mL
same,Tmax,"[1]; human, plasma, oral, 40 mg",2 h
same,Vd/F,"[1]; human, plasma, oral, 40 mg",515 L
same,half-life,"[1]; human, plasma, oral, 40 mg",94.8 h
same,AUC(0-t),"[1]; human, plasma, oral, 40 mg, geometric mean, ln-transformed, istradefylline 40 mg alone, geometric mean (CV%)",9460 ng·h/mL
same,AUC(0-t),"[1]; human, plasma, oral, 40 mg, istradefylline 40 mg alone, arithmetic mean (SD)",9850 ng·h/mL
same,Cmax,"[1]; human, plasma, po, 40 mg",181 ng/mL
same,CL/F,[1]; [9],20.6 (6.7) L/h
same,CL/F,[1]; [10],4.0 (1.5) L/h
same,CL/F,"[1]; istradefylline 40 mg alone, arithmetic mean (SD), listed as istradefylline",4.0 L/h and 4.00 L/h
same,Geometric Mean Ratio (90%CI) of AUCinf,[1],0.19 (0.18–0.20)
same,Geometric Mean Ratio (90%CI) of AUClast,[1],0.21 (0.19–0.22)
same,Geometric Mean Ratio (90%CI) of Cmax,[1],0.55 (0.49–0.62)
same,Geometric Mean Ratio (90%CI) of AUCinf,[1]; listed as istradefylline,0.19
same,Geometric Mean Ratio (90%CI) of AUClast,[1]; listed as istradefylline,0.21
same,Geometric Mean Ratio (90%CI) of Cmax,[1]; listed as istradefylline,0.55
same,Subjects who experienced AEs,Safety and tolerability; during administration of istradefylline + rifampin,25%
same,Subjects who experienced AEs,Safety and tolerability; [11],20%
same,Tolerability,Safety and tolerability; given alone or in combination with rifampin,well tolerated
same,Treatment-related AEs (considered related to istradefylline),"Safety and tolerability; while receiving istradefylline alone, mild, transient disturbance in attention, asthenia, intermittent dizziness",single subject
same,Aqueous solubility,[2],poor aqueous solubility
same,Bound to plasma protein,[3],~98%
same,Dose proportionality of exposure (Cmax and AUC),[4]; healthy subjects and PD patients,directly proportional to istradefylline dose (up to 80 mg)
same,Apparent clearance (CL/F),[4]; [12],4.1 to 6.0 L/h
same,Apparent volume of distribution (Vz/F),[4]; [12],448 to 557 L
same,Terminal elimination half-life (t1/2),[4]; [12],67 to 95 h
same,CYP isoenzymes partly involved in metabolism,[5],"CYP1A2, 2B6, 2C8, 2C9, 2C18, and 2D6*1"
same,Main CYP isoenzymes involved in metabolism,[5],"CYP1A1, 3A4, and 3A5"
same,Increase in AUC during the dosing interval at steady state (AUCss),[6],38%
same,Increase in AUCinf,[7],2.5 fold
same,P-gp substrate,P‐glycoprotein (P‐gp),not a P‐gp substrate
same,OFF time in PD patients,[8],statistically significant improvement in OFF time
same,"In vitro affinity, selectivity among adenosine receptor subtypes",A2A receptor,"higher in vitro affinity toward the A2A receptor than for A1, A2B, and A3 receptors"
"CCn1c(=O)c2c(nc(/C=C/c3ccc(O)c(OC)c3)n2C)n(CC)c1=O [M1 metabolite, 4′‐O‐monodesmethylated derivative of istradefylline]",Exposure of metabolite in plasma as share of total drug exposure,[1]; generally,< 9%
same,AUCinf,[1]; [9],159 (47.6) ^b ng·h/mL
same,AUClast,[1]; [9],118 (44.3) ng·h/mL
same,t1/2,[1]; [9],17.6 (4.95) ^b h
same,Tmax,"[1]; istradefylline 40 mg + steady-state rifampin 600 mg/day, median (min, max)","3.0 (1.0, 6.0) h"
same,AUClast,[1]; [10],123 (77.6) ng·h/mL
same,Tmax,"[1]; istradefylline 40 mg alone, median (min, max)","3.5 (2.0, 12.0) h"
same,Geometric Mean Ratio (90%CI) of AUClast,[1],1.04 (0.90–1.21)
same,Geometric Mean Ratio (90%CI) of Cmax,[1],1.79 (1.59–2.01)
same,Geometric Mean Ratio (90%CI) of AUClast,[1]; listed as istradefylline M1,1.04
same,Geometric Mean Ratio (90%CI) of Cmax,[1]; listed as istradefylline M1,1.79
same,All M/P ratios,[1]; istradefylline alone or with rifampin (M8: except M/P ratio for Cmax after coadministration),< 9%
same,Change in AUClast during rifampin coadministration (GMR comparison),[1]; ln-transformed data,+4%
same,Change in Cmax during rifampin coadministration (GMR comparison),[1]; ln-transformed data,+79%
same,"AUClast, geometric mean",[1]; [13],110 (41.8) ng·h/mL
same,"Cmax, geometric mean",[1]; [13],7.0 (29.0) ng/mL
same,"AUClast, geometric mean",[1]; [14],105 (61.4) ng·h/mL
same,"Cmax, geometric mean",[1]; [14],3.90 (46.3) ng/mL
same,M/P ratio (AUClast),[1]; [15],0.0134 (0.0078)
same,M/P ratio (Cmax),[1]; [15],0.0241 (0.0045)
same,Cmax,"[1]; plasma, single oral istradefylline 40 mg alone, arithmetic mean (SD)",4.34 (2.49) ng/mL
"CO[C@H]1/C=C/O[C@@]2(C)Oc3c(C)c(O)c4c(O)c(c(/C=N/N5CCN(C)CC5)c(O)c4c3C2=O)NC(=O)/C(C)=C\C=C\[C@H](C)[C@H](O)[C@@H](C)[C@@H](O)[C@@H](C)[C@H](OC(C)=O)[C@@H]1C [rifampin, reference compound]",Subjects who experienced AEs,Safety and tolerability; [11],85%
same,Subjects with chromaturia,Safety and tolerability; subjects receiving rifampin,70%
